The values that follow come from ChEMBL document CHEMBL4619802, “Discovery and Characterization of Pure RhlR Antagonists against Pseudomonas aeruginosa Infections” (J Med Chem, 2020).

Activity calls are given as the source filed them. The rule behind the calls is not given here.

For test [1], the system named is Pseudomonas aeruginosa. Nature of the test: Antibacterial activity against Pseudomonas aeruginosa assessed as bacterial growth at 10 uM incubated for 24 hrs relative to control. The class given is functional. Put shortly:
(§1)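 P. aeruginosa overnight culture (OD595 1.0) diluted 1:20 in AB medium (pH 7.5, 1% glucose, casamino acids, arginine) with compound, in borosilicate bottles, 37 °C for 24 h without shaking. Growth taken as OD595 of the suspended culture. Attached cells washed twice with PBS, stained with 0.1% crystal violet for 10 min, dye eluted in ethanol and read at 545 nm.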

Test [2] relates to Pseudomonas aeruginosa. Nature of the test: Effect on pycocyanin production in Pseudomonas aeruginosa harboring RhlR mutant at 10 uM after 24 hrs by […]. The class given is functional, organism-based. Put shortly: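 P. aeruginosa overnight culture (OD595 = 1.0) was diluted 1:100 in AB medium with compounds or controls at 0–10 µM and grown at 37 °C for 24 h. Pyocyanin was extracted from the supernatant with 50% TFA at 37 °C for 1 h, then filtered. It was quantified by C18 HPLC (99:1 water/TFA, 0.5 mL/min, 25 °C) as peak height at the 20 min retention time.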

The subject of test [3] is Pseudomonas aeruginosa. Kind of test: Antibacterial activity against Pseudomonas aeruginosa assessed as bacterial growth at 100 uM incubated for 24 hrs relative to control. The class given is functional. The procedure, abridged:
as §1

Test [4] addresses T1, Transcriptional activator protein LasR (Pseudomonas aeruginosa (strain ATCC 15692 / PAO1 / 1C / PRS 101 / LMG12228)) (UniProt P25084).
T1 sequence (whole entry): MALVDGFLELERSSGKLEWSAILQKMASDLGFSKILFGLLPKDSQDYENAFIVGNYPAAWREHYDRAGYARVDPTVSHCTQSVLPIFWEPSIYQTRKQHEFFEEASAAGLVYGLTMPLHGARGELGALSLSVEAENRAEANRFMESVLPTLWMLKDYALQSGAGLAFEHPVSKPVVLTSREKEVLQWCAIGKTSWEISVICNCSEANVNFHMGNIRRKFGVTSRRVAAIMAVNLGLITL
Kind of test: Agonist activity at Pseudomonas aeruginosa LasR expressed in Escherichia coli DH5alpha at 0.1 to 10 uM incubated for 1.5 hrs by luminescence reporter gene assay. On the technique in general: Reporter assays use an easily measured gene product as a stand-in for the process of interest.

The test system of test [5] is Pseudomonas aeruginosa. Nature of the test: Effect on lasB expression in Pseudomonas aeruginosa harboring RhlR mutant up to 10 uM after 24 hrs by RT-qPCR method. The class given is functional, organism-based. Put shortly:
(§2)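 P. aeruginosa overnight culture (OD595 = 1.0) was diluted 1:20 in AB medium (pH 7.5) with compounds or controls at 0–10 µM. It was grown statically in borosilicate bottles at 37 °C for 24 h, and biofilm cells were collected. Total RNA was extracted with TRI reagent. SYBR-based RT-qPCR used QS gene primers: 95 °C 10 s, then 40 cycles of 95 °C 10 s and 60 °C 10 s.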

Test [6] concerns the target T2, Transcriptional regulator MvfR (Pseudomonas aeruginosa PA14) (UniProt A0A072ZLE6).
T2 sequence (whole entry): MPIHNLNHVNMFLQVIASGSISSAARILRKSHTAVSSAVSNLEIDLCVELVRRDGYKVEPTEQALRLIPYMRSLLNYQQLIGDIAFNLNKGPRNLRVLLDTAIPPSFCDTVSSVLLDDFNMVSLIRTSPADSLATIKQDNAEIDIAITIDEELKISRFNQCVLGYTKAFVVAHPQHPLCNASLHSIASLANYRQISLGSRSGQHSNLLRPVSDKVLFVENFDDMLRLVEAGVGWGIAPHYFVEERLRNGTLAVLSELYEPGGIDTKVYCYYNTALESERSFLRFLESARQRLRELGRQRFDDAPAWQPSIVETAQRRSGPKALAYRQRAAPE
Nature of the test: Agonist activity at Pseudomonas aeruginosa PqsR expressed in Escherichia coli DH5alpha at 0.1 to 10 uM incubated for 1.5 hrs by luminescence reporter gene assay.

Test [7] has as its system Pseudomonas aeruginosa. Nature of the test: Antibacterial activity against Pseudomonas aeruginosa infected in Tenebrio molitor larvae assessed as larvae survival at 10 uM incubated for 20 days and measured every 5 days. The class given is functional. Put shortly:
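P. aeruginosa overnight culture (OD595 = 1.0) was centrifuged, and the supernatant passed through a 0.22 µm filter. 10 µL was injected into T. molitor larvae by syringe needle, with compounds or controls at 0–10 µM. Larvae were kept in Petri dishes at 25 °C for 20 days, and mortality was scored every 5 days.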

Test [8] has as its system Pseudomonas aeruginosa. Kind of test: Effect on extracellular polymeric substance in biofilm of Pseudomonas aeruginosa assessed as reduction in carbohydrate level at 10 uM relative to control. The class given is functional. Also on record: scale not given: the % may be the effect or the level left. Put shortly:
(§3)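 Biofilm scraped from drip-flow reactor slides and resuspended in 0.01 M KCl. Sonicated 4 cycles of 5 s on/5 s off, supernatant filtered through 0.22 µm. Protein by Lowry/Folin, read at OD750. Carbohydrate by sulfuric acid 30 min then 5% phenol at 90 °C for 5 min, read at OD490. Each divided by OD595.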

Test [9] concerns Pseudomonas aeruginosa. Nature of the test: Downregulation of phzC1 expression in Pseudomonas aeruginosa harboring RhlR mutant up to 10 uM after 24 hrs by RT-qPCR method. The class given is functional, organism-based. The procedure, abridged:
as §2
(In general: In qPCR the cycle at which signal appears reflects the starting amount.)

Test [10] addresses T2, Transcriptional regulator MvfR (Pseudomonas aeruginosa PA14). Nature of the test: Antagonist activity at Pseudomonas aeruginosa PqsR expressed in Escherichia coli DH5alpha at 0.1 to 10 uM incubated for 1.5 hrs by luminescence reporter gene assay.
Test [11] has as its system Pseudomonas aeruginosa. Nature of the test: Downregulation of rhlA expression in Pseudomonas aeruginosa harboring RhlR mutant up to 10 uM after 24 hrs by RT-qPCR method. The class given is functional, organism-based. Put shortly:
as §2

Test [12] relates to Pseudomonas aeruginosa. Nature of the test: Effect on extracellular polymeric substance in biofilm of Pseudomonas aeruginosa assessed as reduction in protein level at 10 uM relative to control. The class given is functional. Also on record: scale not given: the % may be the effect or the level left. The procedure, abridged:
as §3

Test [13] has as its system Pseudomonas aeruginosa. Kind of test: Effect on lasR expression in Pseudomonas aeruginosa harboring RhlR mutant up to 10 uM after 24 hrs by RT-qPCR method. The class given is functional, organism-based. The procedure, abridged:
as §2

The subject of test [14] is Pseudomonas aeruginosa. Nature of the test: Effect on pqsR expression in Pseudomonas aeruginosa harboring RhlR mutant up to 10 uM after 24 hrs by RT-qPCR method. The class given is functional, organism-based. The procedure, abridged:
as §2

In test [15] the test system is Pseudomonas aeruginosa. Nature of the test: Downregulation of rhlA expression in biofilm of Pseudomonas aeruginosa at 10 uM after 24 hrs by RT-qPCR analysis relative to control. The class given is functional. The procedure, abridged: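 P. aeruginosa (OD595 1.0) diluted 1:20 in AB medium with compound in borosilicate bottles, 37 °C for 24 h. Total RNA extracted from biofilm cells and run by SYBR RT-qPCR with QS-gene primers. Cycling: 95 °C 10 s, then 40 cycles of 95 °C 10 s and 60 °C 10 s.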

The target of test [16] is T1, Transcriptional activator protein LasR (Pseudomonas aeruginosa (strain ATCC 15692 / PAO1 / 1C / PRS 101 / LMG12228)). Kind of test: Antagonist activity at Pseudomonas aeruginosa LasR expressed in Escherichia coli DH5alpha at 0.1 to 10 uM incubated for 1.5 hrs by luminescence reporter gene assay.
For test [17], the target named is T3, HTH-type quorum-sensing regulator RhlR (Pseudomonas aeruginosa (strain ATCC 15692 / PAO1 / 1C / PRS 101 / LMG12228)) (UniProt P54292).
T3 sequence (whole entry): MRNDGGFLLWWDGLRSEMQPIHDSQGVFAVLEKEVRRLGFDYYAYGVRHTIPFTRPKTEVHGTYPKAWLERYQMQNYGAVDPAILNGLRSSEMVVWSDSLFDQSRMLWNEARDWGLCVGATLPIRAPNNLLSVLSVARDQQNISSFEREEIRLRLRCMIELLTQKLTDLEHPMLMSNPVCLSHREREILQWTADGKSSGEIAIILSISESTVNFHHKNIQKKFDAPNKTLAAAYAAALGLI
Nature of the test: Antagonist activity at Pseudomonas aeruginosa RhlR expressed in Escherichia coli DH5alpha assessed as relative protein activity at 100 uM incubated for 1.5 hrs in presence of N-butyryl-L-homoserine lactone by luminescence reporter gene assay relative to control. Details: scale not given: the % may be the effect or the level left. The procedure, abridged: (§4)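 E. coli DH5α sdiA mutant carrying RhlR and rhlA::lacZ plasmids, at OD595 0.3 in LB. Compound given with BHL (10 µM per footnote) and 0.4% arabinose, 37 °C for 1.5 h.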

Test [18] deals with T3, HTH-type quorum-sensing regulator RhlR (Pseudomonas aeruginosa (strain ATCC 15692 / PAO1 / 1C / PRS 101 / LMG12228)). Kind of test: Agonist activity at Pseudomonas aeruginosa RhlR expressed in Escherichia coli DH5alpha assessed as relative protein activity at 100 uM incubated for 1.5 hrs by luminescence reporter gene assay relative to control.
The target is the same in test [19]. Nature of the test: Modulation of RhlR in Pseudomonas aeruginosa assessed as inhibition of biofilm formation at 10 uM incubated for 24 hrs under static condition by crystal violet staining based assay relative to control. Details: scale not given: the % may be the effect or the level left. The procedure, abridged:
as §1

The target is the same in test [20]. Nature of the test: Modulation of RhlR in Pseudomonas aeruginosa assessed as inhibition of biofilm formation at 100 uM incubated for 24 hrs under static condition by crystal violet staining based assay relative to control. Also on record: scale not given: the % may be the effect or the level left. The procedure, abridged:
as §1

Test [21] has the same target. Kind of test: Modulation of RhlR in Pseudomonas aeruginosa assessed as biofilm formation at 10 uM incubated for 24 hrs under static condition by crystal violet staining based assay relative to control.
For test [22] the target is unchanged. Nature of the test: Modulation of RhlR in Pseudomonas aeruginosa assessed as reduction in biofilm formation at 10 uM incubated for 48 hrs under dynamic condition by measuring biofilm volume by 4',6-diamidino-2-phenylindole staining based confocal laser scanning microscopy. The procedure, abridged:
(§5)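 Drip-flow reactor with glass slides, fed continuously at 0.3 mL/min with AB medium containing 5% P. aeruginosa (OD595 1.0) plus compound, 37 °C for 48 h. Unattached cells removed with PBS. Volume and thickness obtained with Comstat2.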

The target is the same in test [23]. Kind of test: Antagonist activity at RhlR in Pseudomonas aeruginosa assessed as rhamnolipid production at 100 uM incubated for 24 hrs by Orcinol staining based assay relative to control. Also on record: scale not given: the % may be the effect or the level left.
For test [24] the target is unchanged. Kind of test: Agonist activity at Pseudomonas aeruginosa RhlR expressed in Escherichia coli DH5alpha assessed as relative protein activity at 1000 uM incubated for 1.5 hrs by luminescence reporter gene assay relative to control.
Test [25] has the same target. Nature of the test: Antagonist activity at RhlR in Pseudomonas aeruginosa assessed as rhamnolipid production at 10 uM incubated for 24 hrs by Orcinol staining based assay relative to control. Details: scale not given: the % may be the effect or the level left.
Test [26] shares this target. Nature of the test: Modulation of RhlR in Pseudomonas aeruginosa assessed as biofilm formation at 100 uM incubated for 24 hrs under static condition by crystal violet staining based assay relative to control.
The target is the same in test [27]. Kind of test: Modulation of RhlR in Pseudomonas aeruginosa assessed as reduction in biofilm formation at 10 uM incubated for 48 hrs under dynamic condition by measuring biofilm thickness by 4',6-diamidino-2-phenylindole staining based confocal laser scanning microscopy. Put shortly:
as §5

For test [28] the target is unchanged. Nature of the test: Antagonist activity at Pseudomonas aeruginosa RhlR expressed in Escherichia coli DH5alpha assessed as relative protein activity at 10 uM incubated for 1.5 hrs in presence of N-butyryl-L-homoserine lactone by luminescence reporter gene assay relative to control. Also on record: scale not given: the % may be the effect or the level left. Put shortly:
as §4

As to `CCCC(=O)C#Cc1ccc(F)c(F)c1`, the Activity is given as 103% in the test on Pseudomonas aeruginosa [1]; 99% in the test with Pseudomonas aeruginosa [3]; 39% with Pseudomonas aeruginosa [8]; 72% in the test on Pseudomonas aeruginosa [12]; 65 - 79% in the test on Pseudomonas aeruginosa [15]. Besides, the outcome (in the test with Pseudomonas aeruginosa [2]; in test [4]; with Pseudomonas aeruginosa [5]; in test [6]; in [10]; with Pseudomonas aeruginosa [13]) was inactive. In addition, in the test with Pseudomonas aeruginosa [14], the result was inactive. In the test with Pseudomonas aeruginosa [7], the survival at 10 µM came to 80%. Besides, the outcome with Pseudomonas aeruginosa [9] and with Pseudomonas aeruginosa [11] was Active.
Turning to `CCCC(O)CC(=O)CCc1ccc(O)c(OC)c1` (configuration not stated), the outcome in [16], in [4], in test [6] and in test [10] was inactive. Besides, the Activity in [17] is 54 to 69%; in test [18], 3 to 4%; in test [19] it was 14 to 32%; in test [20], 29 to 53%; in the test with Pseudomonas aeruginosa [15], 65 - 79%.
For the molecule `CCCCC[C@H](O)CC(=O)CCc1ccc(O)c(OC)c1` [GINGEROL], the Activity with Pseudomonas aeruginosa [1] worked out at 96%; in the test on Pseudomonas aeruginosa [3] it was 101%; in the test with Pseudomonas aeruginosa [15] it was 38%. The outcome in test [16] was Active. Also, the outcome in [4], in [6] and in [10] was inactive.
`CCCC(=O)NC1CCCC1`: the Activity is 84% in [21]; 95% in the test on Pseudomonas aeruginosa [1]; 14.4 um3/um2 in [22]; 98% in the test on Pseudomonas aeruginosa [3]; 54% in test [17]; 45% in test [23]. The Activity in test [24] amounted to 37%; in [18], 4%; in test [25] it was 58%; in test [26], 69%; in [27], 20.2 µm; in test [28], 74%. In addition, the Activity in the test on Pseudomonas aeruginosa [15] was 65 - 79%. Also, the outcome in [4], in test [6] and in test [10] was inactive.
